Sampled rows, rich in hits. Any-hit rate of the full collection: about 3%.
SENP8 block-1 – human SENP8 protease inhibitors, primary screen, biochemical, fluorescence, Nedd8 protein substrate, uHTS | Sentrin-specific protease 8 (Homo sapiens), Q96LD8 | recombinant SENP8 | inhibition, % at 20 µM | hit rate 0.64% among 360,000 | AID 602440, 2012; in the data active means inhibition mostly above about 40%, no sharp cut-off; inactive means mostly below about 27%
Apaf-1 inh – inhibitors of human Apaf-1 apoptosome, primary screen, biochemical, DEVD-Rh110 fluorescence, uHTS. reconstituted apoptosome caspase-3 activity. inhibition, % at 20 µM. hit rate 0.71% among 330,000; active means inhibition of at least 40% at 20 µM;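 further: plate controls were DMSO wells for no effect and DEVD-CHO caspase inhibitor wells for full effect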
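Material: biochemical Apaf-1 apoptosome reconstitution. Medium: Hepes buffer, pH 7.5. Also added: cytochrome c activation, bis-DEVD rhodamine 110 substrate. Timing: 30 min compound preincubation, 50 min activation, room temperature. Measured by: rhodamine 110 fluorescence at Ex 480/Em 540 nm.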
SENP8 block-2 – SENP8 protease inhibitors, primary screen, biochemical, luminescence. Sentrin-specific protease 8 (Homo sapiens), Q96LD8. inhibition, % at 10 µM. purified SENP8, Z-RLRGG-aminoluciferin cleavage. hit rate 1.2% among 330,000; in the data active means inhibition above about 50%
SENP7 inh – SENP7 protease inhibitors, primary screen, biochemical, luminescence, uHTS. AID 434973, 2010. hit rate 1.5% among 330,000. Sentrin-specific protease 7 (Homo sapiens), Q9BQF6. inhibition, % at 5 µM. recombinant SENP7, Z-RLRGG-aminoluciferin luminescence, 40 min;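 active means inhibition above about 50% at the single test dose, limit read from the data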;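 further: plate controls were DMSO with enzyme for no effect and no enzyme buffer wells for full effect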
UBC13 inh – UBC13 polyubiquitin chain formation inhibitors, primary screen, biochemical, TR-FRET, uHTS | Ubiquitin-conjugating enzyme E2 N (Homo sapiens), P61088 | inhibition, % at 20 µM | hit rate 0.47% among 330,000 | AID 485273, 2010; in the data active means inhibition above about 45%, passing the limit was not always enough
SENP6 block – SENP6 protease inhibitors, primary screen, biochemical, luminescence, uHTS. Sentrin-specific protease 6 (Homo sapiens), Q9GZR1. Recombinant SENP6 catalytic domain, aminoluciferin luminescence. inhibition, % at 10 µM. hit rate 1.8% among 330,000;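 active means inhibition above about 50% at the single tested dose, limit read from the data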;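 further: plate controls were DMSO wells with enzyme for no effect and DMSO wells lacking enzyme for full effect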
Target sequence (Q9GZR1 628-1112 limits assumed): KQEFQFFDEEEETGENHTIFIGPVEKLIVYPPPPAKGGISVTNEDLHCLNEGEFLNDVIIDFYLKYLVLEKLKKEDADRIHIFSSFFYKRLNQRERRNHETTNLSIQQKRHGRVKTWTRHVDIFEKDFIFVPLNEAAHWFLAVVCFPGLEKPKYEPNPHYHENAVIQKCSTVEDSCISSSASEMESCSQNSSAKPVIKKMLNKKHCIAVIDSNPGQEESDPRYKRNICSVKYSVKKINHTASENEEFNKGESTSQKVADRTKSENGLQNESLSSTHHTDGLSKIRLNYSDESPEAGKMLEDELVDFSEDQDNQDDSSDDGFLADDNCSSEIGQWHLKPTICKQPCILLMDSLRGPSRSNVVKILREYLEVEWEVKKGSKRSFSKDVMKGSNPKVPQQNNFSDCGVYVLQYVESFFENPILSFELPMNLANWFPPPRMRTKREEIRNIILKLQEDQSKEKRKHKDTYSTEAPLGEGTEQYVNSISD
SENP8 conf – SENP8 protease inhibitors, retest, confirmation, biochemical, luminescence, single concentration | shares compounds with SENP7 inh | AID 488912, 2010 | inhibition, % at 12.5 µM | hit rate 40% among 6,200 | Recombinant SENP8, Z-RLRGG-aminoluciferin luminescence, 60 min;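 active means mean inhibition across replicates above about 50%, limit read from the data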
SENP6 confirm – SENP6 protease inhibitors, confirmation, biochemical, luminescence, single concentration; shares compounds with SENP7 inh; recombinant SENP6, Z-RLRGG-aminoluciferin luminescence; inhibition, % at 12.5 µM; hit rate 58% among 6,200; AID 488915, 2010
SENP7 confirm – SENP7 protease inhibitors, retest, confirmation, biochemical, luminescence, single concentration | recombinant SENP7, Z-RLRGG-aminoluciferin luminescence, 40 min | shares compounds with SENP7 inh | inhibition, % at 12.5 µM | hit rate 69% among 6,200
Casp3 select – caspase-3 protease inhibitors, confirmation, selectivity assay for SENP inhibitor project, biochemical, single concentration | shares compounds with SENP7 inh | purified caspase-3, Z-DEVD-aminoluciferin luminescence, 60 min | inhibition, % at 12.5 µM | hit rate 60% among 6,200 | AID 488918, 2010;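 active means mean inhibition above about 50%, limit read from the data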;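 further: plate controls were enzyme with DMSO for no effect and wells without caspase-3 for full effect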
Target sequence (P42574 28-227 limits assumed): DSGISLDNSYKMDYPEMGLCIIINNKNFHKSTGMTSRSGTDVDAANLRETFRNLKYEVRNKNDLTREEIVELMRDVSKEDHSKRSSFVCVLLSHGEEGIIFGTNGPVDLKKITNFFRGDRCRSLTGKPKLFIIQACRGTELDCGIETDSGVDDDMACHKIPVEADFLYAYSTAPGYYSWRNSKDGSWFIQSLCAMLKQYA
Luc interf – counter-screen for SENP inhibitors: luminescence interference; inhibition, % at 12.5 µM; hit rate 39% among 6,200; Pre-incubated SENP8/Z-RLRGG-aminoluciferin, luciferase luminescence interference; shares compounds with SENP7 inh;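 active means mean inhibition above about 50% when retested at one dose, limit read from the data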;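 further: plate controls were DMSO wells with completed reaction for no effect and substrate without enzyme for full effect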
Numbers without * were called inactive; i = inactive; . = no result given.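 How the source made its calls, unless noted: active means mean inhibition above about 50% in the one-dose retest (limit read from the data); inactive means the rest.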

SMILES	SENP8 block-1	Apaf-1 inh	SENP8 block-2	SENP7 inh	UBC13 inh	SENP6 block	SENP8 conf	SENP6 confirm	SENP7 confirm	Casp3 select	Luc interf
COc1ccc(S(=O)(=O)N2CCC(C(=O)N[C@@H](C)C(=O)NCc3ccco3)CC2)cc1	21.1	.	.	.	.	.	.	.	.	.	.
O=C(O)c1ccccc1C(=O)Nc1cccc([N+](=O)[O-])c1	23.1	-2.5	2.9	2.1	3.1	9.9	.	.	.	.	.
O=C(c1cc(-c2ccc(Br)cc2)on1)N1CCc2ccccc2C1	14.6	13.0	-0.9	-4.4	-2.1	-23.7	.	.	.	.	.
ClC1CCCCC1n1nnc2ccccc21 (centres undefined)	6.9	-10.1	-0.2	2.3	-0.2	9.7	.	.	.	.	.
O=C(Nc1ccc2oc(-c3ccccc3Cl)nc2c1)c1ncn[nH]1	-257.1	1.0	34.9	23.6	5.6	52.1*	24.2	20.5	28.5	25.7	0.5
O=Cc1ccc(N2Cc3ccccc3C2)cc1	-45.4	7.4	53.9*	42.5	15.0	68.0*	26.2	54.8*	81.4*	65.5*	12.4
NC(=O)c1ccc(NC(=O)c2cccc(Oc3ccccc3)c2)cc1	9.2	3.0	10.4	67.9*	3.3	38.4	-27.5	-9.1	-0.4	15.5	-3.3
O=C(Nc1nc2ccc(F)cc2s1)C1=NN(c2ccccc2)C(=O)CC1	-42.0	7.5	25.6	11.1	-13.0	55.4*	-13.3	0.8	20.0	1.0	-5.0
CCC(=O)Nc1ccc(OCc2nc3ccccc3s2)cc1	-34.2	1.7	75.5*	74.9*	-7.6	44.6	13.4	80.5*	96.1*	75.0*	15.2
C/C(=C1/C(=O)N(c2ccc([N+](=O)[O-])cc2)N=C1c1ccccc1)N(C)C	.	5.5	13.1	9.2	-15.8	14.0	.	.	.	.	.
COc1ccc(CNn2c(-c3cccc(C)c3)nc3ccccc3c2=O)cc1OC	-3.8	6.8	-6.2	-14.0	-7.3	3.2	.	.	.	.	.
Cc1ccc(-c2csc(NC(=O)C[n+]3cc(-c4ccccc4)n4c3CCC4)n2)cc1	17.3	9.6	-9.3	-2.1	44.6	-25.2	.	.	.	.	.
COc1cccc(Nc2nc(-c3ccc4c(c3)OCCO4)cs2)c1	-38.0	6.5	29.8	6.6	-1.6	55.0*	22.2	31.8	68.6*	7.9	8.3
COc1ccc(S(=O)(=O)N2CCN(Cc3cccc(OC)c3OC)CC2)cc1	24.5	8.9	-10.5	9.0	-6.2	-6.1	.	.	.	.	.
CSCCC(NC(=O)c1ccccc1)C(=O)N/N=C(\C)Cc1ccccc1 (centres undefined)	12.5	-1.1	-2.4	-4.5	-1.2	22.4	.	.	.	.	.
c1ccc2oc(SCc3nc4ccccc4s3)nc2c1	-116.1	12.9	32.3	24.7	3.2	49.7	.	.	.	.	.
CCOc1ccc(C(=O)COC(=O)c2cc(=O)[nH]c3ccccc23)cc1	-205.9	4.5	-16.8	52.9*	20.9	-3.2	-8.8	-9.0	-5.2	6.7	1.5
O=C(Nc1ccccc1F)n1ncc2cc(Cl)ccc21	19.4	5.9	-10.1	-2.4	-5.8	-2.5	.	.	.	.	.
COc1ccc(/C=C2\SC(=S)N(CCCC(=O)N3CCOCC3)C2=O)cc1	15.9	5.0	69.0*	72.3*	-6.3	81.6*	83.0*	75.9*	91.2*	62.6*	59.6*
CCOC(=O)c1c(C)oc2ccc(NS(=O)(=O)c3cccs3)cc12	6.1	-5.7	8.0	77.2*	8.1	-11.1	-10.0	-2.5	-0.8	0.4	-5.2
CCc1nc2c(OCCOc3ccc(F)cc3)cccn2c1N(C=O)Cc1ccc(OC)cc1	14.4	.	.	.	.	.	.	.	.	.	.
O=C(NC(=O)c1ccccc1O)c1ccc(C(F)(F)F)cc1	29.9	7.6	71.2*	77.6*	10.7	76.3*	76.5*	74.9*	84.2*	84.3*	8.2
O=c1oc2ccccc2cc1-c1nc2ccccc2o1	-293.3	-2.8	71.6*	85.0*	33.4	89.6*	53.6*	85.5*	97.7*	93.8*	28.1
C=C(CN(C)C)C(=O)c1cc(OC)c(OC)cc1OC	-62.2	.	.	.	.	.	.	.	.	.	.
C#CCN1C(=O)C(O)(CC(=O)/C=C/c2ccco2)c2ccccc21 (centres undefined)	-1.4	17.7	7.3	6.5	-11.5	5.6	.	.	.	.	.
SMILES	SENP8 block-1	Apaf-1 inh	SENP8 block-2	SENP7 inh	UBC13 inh	SENP6 block	SENP8 conf	SENP6 confirm	SENP7 confirm	Casp3 select	Luc interf
COc1ccc(C(=O)Nn2c(SCC(=O)NC3CCCCC3)nc3ccccc3c2=O)cc1	9.6	21.4	9.9	-8.3	31.0	11.8	.	.	.	.	.
Cc1ccc2nc(-c3cccc(N)c3)[nH]c2c1	i	-2.5	88.2*	95.7*	11.0	93.5*	-25.2	91.4*	100.8*	95.4*	92.7*
COc1cc2c(C#N)c(N3CCCCC3)nc(N)c2c(N)n1	-412.0	97.3*	62.1*	41.4	-19.3	65.7*	24.7	33.8	43.3	6.1	20.4
COc1ccccc1CN=c1c([N+](=O)[O-])nn(-c2ccc3c(c2)OCCO3)n1O	26.1	3.6	22.5	59.1*	-2.0	46.2	-10.9	1.9	-9.0	7.5	0.5
CCn1c(SCC(=O)Nc2cc(S(=O)(=O)N3CCOCC3)ccc2OC)nnc1-c1ccncc1	-32.2	3.9	-9.3	-0.8	-13.5	1.0	.	.	.	.	.
CCOC(=O)c1ccc(Nc2nc(N)c3cc(OC)c(OC)cc3n2)cc1	-285.7	54.2*	73.0*	97.1*	34.0	76.2*	66.2*	77.7*	94.6*	58.0*	64.5*

Bioassay records deposited in PubChem by Sanford-Burnham Center for Chemical Genomics.
